Data as given in paper PMC9704493 (RSC Advances, 2022).
Like-named read-outs stand apart in the source and are kept apart here.

Columns and labels:
Type in all cases: cell-based, human
[1] = system: HCT-116 colorectal carcinoma cells; experiment: MTT cell viability assay, HCT-116; conditions: for Selectivity indices (SI), HCT-116: HCT-116 versus MRC-5 fibroblasts
Outline: (§1)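 Cells were seeded at 3 × 10^3 per well and grown for 24 h at 37 °C/5% CO2. A T0 plate was read at dosing and the others after 72 h. MTT (5 mg mL−1 in PBS) was added for 2.5 h, formazan dissolved in DMSO, and absorbance read at 550 nm. GI50 was interpolated, in triplicate. SI compares MRC-5 with cancer-line activity.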

[2] = system: MCF-7 breast cancer cells; experiment: MTT cell viability assay, MCF-7; conditions: for Selectivity indices (SI), MCF-7: MCF-7 versus MRC-5 fibroblasts
Outline: as §1

MRC-5 fibroblasts = experiment: MTT cell viability assay, MRC-5 normal fibroblasts; conditions: for GI50: read-out: GI50 values (M) mean ± SD, MRC-5
Outline: as §1

HCT-116 cells = experiment: Clonogenic assay, HCT-116 colony formation; conditions: 10 μM, 24 h exposure; second group, printed as HCT-116
Outline: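 HCT-116 cells (RPMI 1640, 10% FBS, 1% glutamine) were seeded at 400 per well in 6-well plates and left to attach for 24 h. They were given test compound at 5 or 10 μM for 24 h, with medium alone as control. Cells were then washed with cold PBS and grown in fresh medium at 37 °C until control colonies reached ≥50 cells. Colonies were methanol-fixed, stained with 0.05% methylene blue and counted. Survival fraction is % of control, from five independent trials (n = 2 each).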

[3] = read-out: GI50 values (M) mean ± SD, HCT-116, MTT, 72 h exposure
[4] = read-out: GI50 values (M) mean ± SD, MCF-7, MTT, 72 h exposure
[5] = Homo sapiens, HCT-116, 72 h, read-out: GI50 values (M) mean ± SD, HCT-116
[6] = Homo sapiens, MCF7, 72 h, read-out: GI50 values (M) mean ± SD, MCF-7
[7] = Homo sapiens, MCF7, 72 h, read-out: GI50 values (µM) mean ±SD, MCF-7

| Compound | GI50 [1, 5] [M] | GI50 [2, 6] [M] | Selectivity indices (SI), HCT-116 [1] | Selectivity indices (SI), MCF-7 [2] | GI50 (MRC-5 fibroblasts; Homo sapiens, MRC5, 72 h) [M] | further results |
| --- | --- | --- | --- | --- | --- | --- |
| 2-(2-(1-(4-Fluorophenyl)ethylidene)hydrazinyl)-4-(4-cyanophenyl) thiazole [Compound 3e] | – | – | 6.5 | 1.6 | – | GI50 [1, 3]: 6.9e-06 ± 2e-07 M; GI50 [2, 4]: 2.85e-05 ± 8e-07 M; GI50 (MRC-5 fibroblasts; MTT, 72 h exposure): 4.47e-05 ± 2e-07 M |
| N#Cc1ccc(-c2csc(NN=Cc3ccccc3F)n2)cc1 [Compound 3a, 2-(2-(2-Fluorobenzylidene)hydrazinyl)-4-(4-cyanophenyl) thiazole] | – | – | – | – | – | colony formation (HCT-116 cells): completely prevented colony formation |
| N#Cc1ccc(-c2csc(NN=Cc3cccc(F)c3)n2)cc1 [Compound 3b, 2-(2-(3-Fluorobenzylidene)hydrazinyl)-4-(4-cyanophenyl) thiazole] | – | – | – | – | – | GI50 ([1]; Homo sapiens, HCT-116, 72 h, read-out: GI50 values (µM) mean ±SD, HCT-116): 2.2e-06 M; GI50 [2, 7]: 3.66e-05 M |
| N#Cc1ccc(-c2csc(NN=Cc3cccc(I)c3)n2)cc1 [Compound 3d, 2-(2-(3-Iodobenzylidene)hydrazinyl)-4-(4-cyanophenyl) thiazole] | – | – | – | – | – | fold reduction in potency against HCT-116 cells ([1]; relative to its potency against MCF-7 cells): 5 fold; GI50 [2, 7]: 2.3e-06 M |
| N#Cc1ccc(-c2csc(NN=Cc3cc(Cl)ccc3O)n2)cc1 [Compound 3g, 2-(2-(5-Chloro-2-hydroxybenzylidene) hydrazinyl)-4-(4-cyanophenyl) thiazole] | 9.7e-06 ± 4e-07 | 4.1e-06 ± 4e-07 | 1.7 | 4.1 | 1.68e-05 ± 7e-07 | – |
| Cc1ccc(C)c(C=NNc2nc(-c3ccc(C#N)cc3)cs2)c1 [Compound 3i, 2-(2-(2,5-Dimethylbenzylidene)hydrazinyl)-4-(4-cyanophenyl) thiazole] | 8e-06 ± 3e-07 | 7.1e-06 ± 3e-07 | 0.8 | 0.9 | 6.2e-06 ± 4e-07 | – |
| COc1ccc(OC)c(C=NNc2nc(-c3ccc(C#N)cc3)cs2)c1 [Compound 3j, 2-(2-(2,5-Dimethoxybenzylidene)hydrazinyl)-4-(4-cyanophenyl) thiazole] | 6.9e-06 ± 2.5e-06 | 3.7e-06 ± 4e-07 | 3.3 | 6.1 | 2.25e-05 ± 1e-07 | – |
| COc1ccc(C=NNc2nc(-c3ccc(C#N)cc3)cs2)c(C)c1 [Compound 3k, 2-(2-(4-Methoxy-2-methylbenzylidene) hydrazinyl)-4-(4-cyanophenyl) thiazole] | 3.7e-05 ± 9e-07 | 3.68e-05 ± 2.7e-06 | 0.4 | 0.4 | 1.61e-05 ± 2e-07 | – |
| COc1ccc(C=NNc2nc(-c3ccc(C#N)cc3)cs2)c(OC)c1 [Compound 3l, 2-(2-(2,4-Dimethoxybenzylidene)hydrazinyl)-4-(4-cyanophenyl) thiazole] | 8.4e-06 ± 9e-07 | 9.2e-06 ± 4e-07 | 3.6 | 3.3 | 3.01e-05 ± 6e-07 | GI50 values (µM) mean ±SD, MRC-5 (MRC-5 fibroblasts; MTT, 72 h exposure): no significant activity |
| COc1cc(C=NNc2nc(-c3ccc(C#N)cc3)cs2)cc(OC)c1 [Compound 3o, 2-(2-(3,5-Dimethoxybenzylidene)hydrazinyl)-4-(4-cyanophenyl) thiazole] | 3.56e-05 ± 1.1e-06 | 4.78e-05 ± 1.1e-06 | 0.5 | 0.4 | 1.65e-05 ± 5e-07 | – |
| N#Cc1ccc(-c2csc(NN=Cc3cc(F)cc(Br)c3)n2)cc1 [Compound 3p, 2-(2-(3-Bromo-5-fluorobenzylidene)hydrazinyl)-4-(4-cyanophenyl) thiazole] | 8.1e-06 ± 2e-07 | 7.3e-06 ± 2e-07 | 2.2 | 2.4 | 1.77e-05 ± 7e-07 | – |
| CCOc1cc(C=NNc2nc(-c3ccc(C#N)cc3)cs2)ccc1O [Compound 3s, 2-(2-(3-Ethoxy-4-hydroxybenzylidene) hydrazinyl)-4-(4-cyanophenyl) thiazole] | 8.4e-06 ± 6e-07 | 7.3e-06 ± 8e-07 | 2.2 | 2.5 | 1.81e-05 ± 4e-07 | – |
| Cc1ccc(C=NNc2nc(-c3ccc(C#N)cc3)cs2)cc1C [Compound 3t, 2-(2-(3,4-Dimethylbenzylidene)hydrazinyl)-4-(4-cyanophenyl) thiazole] | 6.5e-06 ± 2.6e-06 | 4.5e-06 ± 1.4e-06 | 2 | 2.9 | 1.32e-05 ± 3e-07 | colony formation (HCT-116 cells): completely prevented colony formation |
| N#Cc1ccc(-c2csc(NN=Cc3ccc(Cl)c(Cl)c3)n2)cc1 [Compound 3u, 2-(2-(3,4-Dichlorobenzylidene)hydrazinyl)-4-(4-cyanophenyl) thiazole] | 2.72e-05 ± 5e-07 | 1.28e-05 ± 7e-07 | 1.1 | 2.4 | 3.04e-05 ± 2e-07 | – |
| N.N.[Cl][Pt][Cl] [cisplatin, reference compound] | – | – | 0.9 | 1.3 | – | GI50 [1, 3]: 9.8e-06 ± 2e-07 M; GI50 [2, 4]: 7.5e-06 ± 7e-07 M; GI50 (MRC-5 fibroblasts; MTT, 72 h exposure): 9.7e-06 ± 4e-07 M |
| N#Cc1ccc(-c2csc(N/N=C/c3cccc(I)c3)n2)cc1 [d] | 1.13e-05 ± 7e-07 | 2.3e-06 ± 2e-07 | – | – | 3.49e-05 ± 3e-07 | – |

Further lines, with some results ahead:

| GI50 [1, 5] [M] | GI50 [2, 6] [M] | Compound | Selectivity indices (SI), HCT-116 [1] | Selectivity indices (SI), MCF-7 [2] | GI50 (MRC-5 fibroblasts; Homo sapiens, MRC5, 72 h) [M] | further results |
| --- | --- | --- | --- | --- | --- | --- |
| 6.2e-06 ± 5e-07 | 4.3e-06 ± 3e-07 | N#Cc1ccc(-c2csc(NN=Cc3cc(Br)cs3)n2)cc1 [3c′, 2-(2-((4-Bromothiophen-2-yl)methylene)hydrazinyl)-4-(4-cyanophenyl) thiazole] | 1.2 | 1.8 | 7.6e-06 ± 1e-07 | – |
| 4.4e-06 ± 2e-07 | 9e-06 ± 1.2e-06 | Cc1nc(C=NNc2nc(-c3ccc(C#N)cc3)cs2)sc1C [3d′, 2-(2-((4,5-Dimethylthiazol-2-yl)methylene) hydrazinyl)-4-(4-cyanophenyl) thiazole] | 5.1 | 2.5 | 2.25e-05 ± 2e-06 | – |
| 4.7e-06 ± 1.3e-06 | 2e-06 ± 8e-07 | N#Cc1ccc(-c2csc(NN=Cc3ccc(C(F)(F)F)cc3C(F)(F)F)n2)cc1 [Compound 3m, 2-(2-(2,4-Bis-(trifluoromethyl)benzylidene) hydrazinyl)-4-(4-cyanophenyl) thiazole] | 3.5 | 8.3 | 1.65e-05 ± 6e-07 | – |
| 2.2e-06 ± 1e-07 | 2.6e-06 ± 1e-07 | N#Cc1ccc(-c2csc(NN=Cc3cc(F)cc(C(F)(F)F)c3)n2)cc1 [Compound 3q, 2-(2-(3-Fluoro-5-(trifluoromethyl)benzylidene) hydrazinyl)-4-(4-cyanophenyl) thiazole] | 4.1 | 3.5 | 9e-06 ± 1e-07 | colony formation (HCT-116 cells): completely prevented colony formation |
| 3e-06 ± 1e-06 | 4.1e-06 ± 4e-07 | N#Cc1ccc(-c2csc(NN=Cc3cc(Br)cc([N+](=O)[O-])c3)n2)cc1 [Compound 3r, 2-(2-(3-Bromo-5-nitrobenzylidene)hydrazinyl)-4-(4-cyanophenyl) thiazole] | 4.1 | 3 | 1.22e-05 ± 6e-07 | – |
| 4e-06 ± 1e-06 | 4.2e-06 ± 6e-07 | Cc1cc(C)c(C=NNc2nc(-c3ccc(C#N)cc3)cs2)c(C)c1 [Compound 3v, 2-(2-(2,4,6-Trimethylbenzylidene)hydrazinyl)-4-(4-cyanophenyl) thiazole] | 2.8 | 2.7 | 1.12e-05 ± 3e-07 | – |
| 1.5e-06 ± 8e-07 | 7e-06 ± 2e-07 | N#Cc1ccc(-c2csc(NN=Cc3c(F)cc(F)cc3F)n2)cc1 [Compound 3w, 2-(2-(2,4,6-Trifluorobenzylidene)hydrazinyl)-4-(4-cyanophenyl) thiazole] | 0.7 | 0.2 | 1.1e-06 ± 5e-07 | – |
| 4.7e-06 ± 3e-07 | 2.3e-06 ± 3e-07 | N#Cc1ccc(-c2csc(NN=Cc3c(O)cc(O)cc3O)n2)cc1 [Compound 3x, 2-(2-(2,4,6-Trihydroxybenzylidene)hydrazinyl)-4-(4-cyanophenyl) thiazole] | 3.4 | 6.9 | 1.58e-05 ± 5e-07 | – |
| 1.6e-06 ± 4e-07 | 2.7e-06 ± 1e-07 | COc1cc(C=NNc2nc(-c3ccc(C#N)cc3)cs2)cc(OC)c1OC [Compound 3y, 2-(2-(3,4,5-Trimethoxybenzylidene)hydrazinyl)-4-(4-cyanophenyl) thiazole] | 14.6 | 8.7 | 2.34e-05 ± 3e-07 | – |
| 1.9e-06 ± 5e-07 | 2.5e-06 ± 2e-07 | COc1cc(OC)c(OC)cc1C=NNc1nc(-c2ccc(C#N)cc2)cs1 [Compound 3z, 2-(2-(2,4,5-Trimethoxybenzylidene)hydrazinyl)-4-(4-cyanophenyl) thiazole] | 11.5 | 8.7 | 2.18e-05 ± 2e-07 | fold increase in activity against HCT-116 cells ([1]; relative to compound 3j): 3.5 fold |
| 3.1e-06 ± 1.5e-06 | 3.4e-06 ± 1e-06 | N#Cc1ccc(-c2csc(N/N=C/c3ccccc3F)n2)cc1 [a] | – | – | 1.66e-05 ± 1e-07 | – |
| 2.2e-06 ± 5e-07 | 3.66e-05 ± 1.4e-06 | N#Cc1ccc(-c2csc(N/N=C/c3cccc(F)c3)n2)cc1 [b] | – | – | 1.68e-05 ± 5e-07 | – |
